Columns and labels:
D(1A) dopamine receptor = D(1A) dopamine receptor (Homo sapiens, UniProt P21728); experiment: Displacement of [3H]SCH23390 from human dopamine D1 receptor expressed in HEK293T cells by radioligand binding assay relative to control; format: cell-based; set-up: concentration or dose not given beside the values; conditions: concentration not given here
[1] = molecular target: 5-hydroxytryptamine receptor 2B (Homo sapiens, UniProt P41595); experiment: Displacement of [3H]LSD from human 5-HT2B receptor expressed in HEK cells by radioligand binding assay; format: cell-based
[2] = molecular target: Kappa-type opioid receptor (Homo sapiens, UniProt P41145); experiment: Displacement of [3H]U69593 from KOR (unknown origin) expressed in HEK cells by radioligand binding assay; format: cell-based
[3] = molecular target: Sodium-dependent serotonin transporter (Homo sapiens, UniProt P31645); experiment: Displacement of [3H]Citalopram from human SERT expressed in HEK cells by radioligand binding assay relative to control; format: cell-based
Chain of Sodium-dependent serotonin transporter (P31645 whole entry): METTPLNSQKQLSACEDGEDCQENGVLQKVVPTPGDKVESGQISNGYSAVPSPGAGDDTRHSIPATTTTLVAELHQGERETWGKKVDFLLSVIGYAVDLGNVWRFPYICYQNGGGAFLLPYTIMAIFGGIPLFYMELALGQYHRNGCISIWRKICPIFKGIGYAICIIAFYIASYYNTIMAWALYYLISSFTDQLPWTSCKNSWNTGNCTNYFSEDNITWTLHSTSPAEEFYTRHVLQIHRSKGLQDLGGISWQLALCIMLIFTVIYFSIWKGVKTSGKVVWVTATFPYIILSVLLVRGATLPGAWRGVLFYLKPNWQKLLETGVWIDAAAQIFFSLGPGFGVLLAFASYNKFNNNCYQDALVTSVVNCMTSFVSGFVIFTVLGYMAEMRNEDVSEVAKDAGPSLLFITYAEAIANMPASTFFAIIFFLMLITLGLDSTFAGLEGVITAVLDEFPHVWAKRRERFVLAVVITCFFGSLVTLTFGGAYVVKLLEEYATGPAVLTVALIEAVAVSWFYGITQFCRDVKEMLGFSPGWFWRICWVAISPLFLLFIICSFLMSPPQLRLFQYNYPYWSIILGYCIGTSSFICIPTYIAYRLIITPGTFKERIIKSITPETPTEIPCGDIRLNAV

[4] = molecular target: T1, Sodium-dependent noradrenaline transporter (Homo sapiens, UniProt P23975); experiment: Displacement of [3H]Nisoxetine from human NET expressed in HEK cells by radioligand binding assay relative to control; format: cell-based
[5] = molecular target: T2, 5-hydroxytryptamine receptor 2C (Homo sapiens) (UniProt P28335); experiment: Displacement of [3H]Mesulergine from human 5-HT2C receptor expressed in HEK293FlpIN cells by radioligand binding assay relative to control; format: cell-based; set-up: concentration or dose not given beside the values; conditions: concentration not given here
T2 sequence (whole entry): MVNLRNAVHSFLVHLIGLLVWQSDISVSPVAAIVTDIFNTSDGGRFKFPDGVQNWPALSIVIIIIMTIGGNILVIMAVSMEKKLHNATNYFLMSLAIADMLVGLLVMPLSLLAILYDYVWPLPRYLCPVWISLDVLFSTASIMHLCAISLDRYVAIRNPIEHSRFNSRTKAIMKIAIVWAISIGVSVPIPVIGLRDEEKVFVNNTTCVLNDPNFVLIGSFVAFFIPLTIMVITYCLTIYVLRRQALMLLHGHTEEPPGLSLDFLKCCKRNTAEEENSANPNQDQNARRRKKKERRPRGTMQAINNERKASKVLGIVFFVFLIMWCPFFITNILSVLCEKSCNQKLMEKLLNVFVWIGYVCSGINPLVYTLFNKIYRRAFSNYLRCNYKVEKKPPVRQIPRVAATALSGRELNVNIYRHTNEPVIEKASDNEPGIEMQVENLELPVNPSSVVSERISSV

[6] = molecular target: Delta-type opioid receptor (Homo sapiens, UniProt P41143); experiment: Displacement of [3H]DADLE from human DOR expressed in HEK cells by radioligand binding assay relative to control; format: cell-based; set-up: concentration or dose not given beside the values; conditions: concentration not given here
Chain of Delta-type opioid receptor (P41143 whole entry): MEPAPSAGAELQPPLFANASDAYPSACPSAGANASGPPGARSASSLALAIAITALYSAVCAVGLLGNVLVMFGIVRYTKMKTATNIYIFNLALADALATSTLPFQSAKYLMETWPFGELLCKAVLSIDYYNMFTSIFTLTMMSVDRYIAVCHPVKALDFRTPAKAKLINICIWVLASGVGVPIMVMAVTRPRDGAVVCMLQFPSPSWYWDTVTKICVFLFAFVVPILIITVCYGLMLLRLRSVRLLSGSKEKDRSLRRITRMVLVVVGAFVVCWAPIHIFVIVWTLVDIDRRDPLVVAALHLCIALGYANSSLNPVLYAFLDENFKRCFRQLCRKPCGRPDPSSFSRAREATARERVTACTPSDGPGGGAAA

[7] = molecular target: 5-hydroxytryptamine receptor 6 (Homo sapiens, UniProt P50406); experiment: Displacement of [3H]LSD from human 5-HT6 receptor expressed in HEK cells by radioligand binding assay relative to control; format: cell-based; set-up: concentration or dose not given beside the values; conditions: concentration not given here
D(3) dopamine receptor [8] = molecular target: T3, D(3) dopamine receptor (Homo sapiens, UniProt P35462); experiment: Displacement of [3H]N-methylspiperone from human dopamine D3 receptor expressed in HEK293T cells by radioligand binding assay relative to control; format: cell-based; set-up: concentration or dose not given beside the values; conditions: concentration not given here
T3 sequence (P35462 whole entry): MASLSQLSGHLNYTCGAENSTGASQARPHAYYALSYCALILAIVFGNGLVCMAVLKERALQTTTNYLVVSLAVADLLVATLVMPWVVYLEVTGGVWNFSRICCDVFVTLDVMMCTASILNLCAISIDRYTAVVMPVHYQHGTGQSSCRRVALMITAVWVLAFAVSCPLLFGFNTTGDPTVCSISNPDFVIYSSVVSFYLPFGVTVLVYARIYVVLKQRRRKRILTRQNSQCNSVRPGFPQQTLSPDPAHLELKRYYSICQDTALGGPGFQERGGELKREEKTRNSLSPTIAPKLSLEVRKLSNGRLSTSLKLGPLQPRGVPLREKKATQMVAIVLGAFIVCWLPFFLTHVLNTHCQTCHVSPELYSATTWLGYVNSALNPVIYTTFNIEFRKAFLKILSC

D(2) dopamine receptor = D(2) dopamine receptor (Homo sapiens, UniProt P14416); experiment: Displacement of [3H]N-methylspiperone from human dopamine D2 receptor expressed in stable fibroblast cells by radioligand binding assay relative to control; format: cell-based; set-up: concentration or dose not given beside the values; conditions: concentration not given here
Chain of D(2) dopamine receptor (P14416 whole entry): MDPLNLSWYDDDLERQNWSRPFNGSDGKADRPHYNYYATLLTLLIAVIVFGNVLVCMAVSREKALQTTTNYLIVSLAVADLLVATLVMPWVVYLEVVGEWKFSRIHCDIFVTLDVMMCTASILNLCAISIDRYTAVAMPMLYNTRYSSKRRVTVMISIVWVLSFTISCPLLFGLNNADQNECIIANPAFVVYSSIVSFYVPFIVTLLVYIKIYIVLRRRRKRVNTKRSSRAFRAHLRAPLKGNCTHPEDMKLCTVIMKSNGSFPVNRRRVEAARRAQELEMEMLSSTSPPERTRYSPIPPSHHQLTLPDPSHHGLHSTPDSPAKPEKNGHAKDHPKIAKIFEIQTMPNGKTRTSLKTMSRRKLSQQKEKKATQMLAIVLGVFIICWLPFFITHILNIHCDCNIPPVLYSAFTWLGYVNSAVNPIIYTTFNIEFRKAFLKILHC

Histamine H2 receptor = Histamine H2 receptor (Homo sapiens, UniProt P25021); experiment: Displacement of [3H]Cimetidine from human H2 receptor expressed in HEK cells by radioligand binding assay relative to control; format: cell-based; set-up: concentration or dose not given beside the values; conditions: concentration not given here
Chain of Histamine H2 receptor (P25021 whole entry): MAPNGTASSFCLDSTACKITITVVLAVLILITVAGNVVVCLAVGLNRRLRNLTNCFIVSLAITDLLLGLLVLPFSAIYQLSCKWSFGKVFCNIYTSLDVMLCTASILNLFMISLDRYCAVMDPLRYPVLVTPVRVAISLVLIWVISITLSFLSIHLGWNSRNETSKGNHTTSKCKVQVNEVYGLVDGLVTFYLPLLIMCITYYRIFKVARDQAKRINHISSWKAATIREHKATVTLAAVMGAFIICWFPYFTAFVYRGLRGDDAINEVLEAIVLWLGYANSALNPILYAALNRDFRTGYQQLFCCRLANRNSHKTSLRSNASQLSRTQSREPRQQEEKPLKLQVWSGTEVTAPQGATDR

[9] = molecular target: T1, Sodium-dependent noradrenaline transporter; experiment: Displacement of [3H]Nisoxetine from human NET expressed in HEK cells by radioligand binding assay; format: cell-based
MDA-MB-231 = experiment: Cytotoxicity against human MDA-MB-231 cells assessed as reduction in cell viability after 24 hrs by MTT assay; format: functional, cell-based; conditions: MDA-MB-231, 24 h
Summary of the method: (§1)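 Cells exposed to compounds; viability read at 24, 48 and 72 h. Every experiment run in triplicate.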

Mu-type opioid receptor = Mu-type opioid receptor (Homo sapiens, UniProt P35372); experiment: Displacement of [3H]DAMGO from human MOR expressed in HEK cells by radioligand binding assay; format: cell-based
Chain of Mu-type opioid receptor (P35372 whole entry): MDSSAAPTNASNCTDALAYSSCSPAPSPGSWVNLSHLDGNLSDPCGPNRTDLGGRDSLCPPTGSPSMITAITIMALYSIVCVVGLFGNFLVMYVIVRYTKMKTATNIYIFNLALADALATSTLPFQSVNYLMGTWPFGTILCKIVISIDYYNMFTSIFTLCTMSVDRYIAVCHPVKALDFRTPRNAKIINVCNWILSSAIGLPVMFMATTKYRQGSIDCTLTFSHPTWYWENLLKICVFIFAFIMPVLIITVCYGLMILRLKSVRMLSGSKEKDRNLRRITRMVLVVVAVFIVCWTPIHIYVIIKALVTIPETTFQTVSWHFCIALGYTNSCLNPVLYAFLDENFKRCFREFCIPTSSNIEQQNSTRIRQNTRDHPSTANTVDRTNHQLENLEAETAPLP

NIH3T3 [10] = experiment: Cytotoxicity against mouse NIH/3T3 cells assessed as reduction in cell viability after 24 hrs by MTT assay; format: cell-based; conditions: NIH3T3, 24 h; summary of the method: as §1
[11] = molecular target: T4, 5-hydroxytryptamine receptor 1A (Homo sapiens, UniProt P08908); experiment: Displacement of [3H]-Way100635 from human 5HT1A receptor expressed in stable CHO cell membranes by radioligand binding assay
T4 sequence (P08908 whole entry): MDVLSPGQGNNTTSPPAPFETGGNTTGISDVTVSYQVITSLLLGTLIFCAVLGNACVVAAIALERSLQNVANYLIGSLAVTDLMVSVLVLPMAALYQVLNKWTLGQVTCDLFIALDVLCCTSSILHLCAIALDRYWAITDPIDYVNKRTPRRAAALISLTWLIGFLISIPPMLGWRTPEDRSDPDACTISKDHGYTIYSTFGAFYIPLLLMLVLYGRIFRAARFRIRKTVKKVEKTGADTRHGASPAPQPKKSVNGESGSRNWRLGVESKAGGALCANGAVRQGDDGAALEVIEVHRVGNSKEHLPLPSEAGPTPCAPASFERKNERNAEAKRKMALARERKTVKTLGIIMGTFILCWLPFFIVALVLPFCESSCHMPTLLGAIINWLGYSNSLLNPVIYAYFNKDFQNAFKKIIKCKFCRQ

[12] = tested on: Lewis lung carcinoma cell line; experiment: Cytotoxicity against mouse LLC cells harboring […] assessed as reduction in cell viability after 72 hrs by MTT assay; format: functional, cell-based; summary of the method: as §1
[13] = molecular target: 5-hydroxytryptamine receptor 1D (Homo sapiens, UniProt P28221); experiment: Displacement of [3H]5-CT from human 5-HT1D receptor expressed in HEK293T cells by radioligand binding assay relative to control; format: cell-based; set-up: concentration or dose not given beside the values; conditions: concentration not given here
Chain of 5-hydroxytryptamine receptor 1D (P28221 whole entry): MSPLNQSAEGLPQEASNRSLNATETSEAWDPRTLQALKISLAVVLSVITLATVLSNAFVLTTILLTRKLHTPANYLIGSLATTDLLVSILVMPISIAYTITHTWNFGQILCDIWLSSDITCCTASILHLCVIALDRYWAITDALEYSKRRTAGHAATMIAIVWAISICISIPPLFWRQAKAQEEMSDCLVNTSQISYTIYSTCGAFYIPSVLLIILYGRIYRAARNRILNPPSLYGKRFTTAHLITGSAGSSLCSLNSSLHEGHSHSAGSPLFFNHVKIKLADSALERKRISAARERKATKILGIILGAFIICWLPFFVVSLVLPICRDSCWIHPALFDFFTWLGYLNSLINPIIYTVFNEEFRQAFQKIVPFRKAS

[14] = molecular target: T5, Sodium-dependent dopamine transporter (Homo sapiens, UniProt Q01959); experiment: Displacement of [3H]WIN35428 from human DAT expressed in HEK cells by radioligand binding assay; format: cell-based
T5 sequence (Q01959 whole entry): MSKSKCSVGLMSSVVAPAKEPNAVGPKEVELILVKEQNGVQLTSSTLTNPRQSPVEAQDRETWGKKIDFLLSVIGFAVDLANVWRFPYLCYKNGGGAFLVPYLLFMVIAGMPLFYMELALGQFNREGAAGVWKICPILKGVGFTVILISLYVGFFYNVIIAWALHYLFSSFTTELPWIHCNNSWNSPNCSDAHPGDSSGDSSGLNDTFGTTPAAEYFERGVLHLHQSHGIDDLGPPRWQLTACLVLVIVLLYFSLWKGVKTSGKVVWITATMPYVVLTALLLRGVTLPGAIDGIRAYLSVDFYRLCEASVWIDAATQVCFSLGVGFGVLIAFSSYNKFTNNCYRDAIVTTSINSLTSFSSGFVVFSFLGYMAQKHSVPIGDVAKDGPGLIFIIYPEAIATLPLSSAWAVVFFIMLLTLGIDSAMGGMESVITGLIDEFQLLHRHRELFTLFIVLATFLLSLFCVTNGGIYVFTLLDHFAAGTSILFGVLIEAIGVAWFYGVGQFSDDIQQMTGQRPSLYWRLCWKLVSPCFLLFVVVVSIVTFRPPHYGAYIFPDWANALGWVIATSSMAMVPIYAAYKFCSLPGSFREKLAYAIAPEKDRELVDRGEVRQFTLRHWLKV

NIH3T3 [15] = experiment: Cytotoxicity against mouse NIH/3T3 cells assessed as reduction in cell viability after 72 hrs by MTT assay; format: cell-based; conditions: NIH3T3, 72 h; summary of the method: as §1
D(1B) dopamine receptor = D(1B) dopamine receptor (Homo sapiens, UniProt P21918); experiment: Displacement of [3H]SCH23390 from human dopamine D5 receptor expressed in HEK293T cells by radioligand binding assay relative to control; format: cell-based; set-up: concentration or dose not given beside the values; conditions: concentration not given here
Chain of D(1B) dopamine receptor (P21918 whole entry): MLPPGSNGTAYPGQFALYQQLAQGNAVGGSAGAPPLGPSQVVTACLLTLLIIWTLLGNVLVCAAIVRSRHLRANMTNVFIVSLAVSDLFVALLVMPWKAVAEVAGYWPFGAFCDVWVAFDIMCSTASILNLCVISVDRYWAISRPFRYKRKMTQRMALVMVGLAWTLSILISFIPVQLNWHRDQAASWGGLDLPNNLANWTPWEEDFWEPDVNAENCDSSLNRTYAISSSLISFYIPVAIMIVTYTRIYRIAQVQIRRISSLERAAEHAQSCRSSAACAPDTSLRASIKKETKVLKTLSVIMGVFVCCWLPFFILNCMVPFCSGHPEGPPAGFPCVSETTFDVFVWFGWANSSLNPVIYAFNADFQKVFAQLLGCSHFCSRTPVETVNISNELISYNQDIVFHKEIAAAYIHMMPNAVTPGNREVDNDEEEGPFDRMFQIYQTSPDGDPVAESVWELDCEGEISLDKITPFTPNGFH

D(3) dopamine receptor [16] = molecular target: T3, D(3) dopamine receptor; experiment: Displacement of [3H]N-methylspiperone from human dopamine D3 receptor expressed in HEK293T cells by radioligand binding assay; format: cell-based
[17] = molecular target: T6, 5-hydroxytryptamine receptor 2C (Homo sapiens, UniProt P28335); experiment: Displacement of [3H]Mesulergine from human 5-HT2C receptor expressed in HEK293FlpIN cells by radioligand binding assay; format: cell-based
T6 sequence (P28335 whole entry): T2 sequence (whole entry)

[18] = molecular target: 5-hydroxytryptamine receptor 2A (Homo sapiens, UniProt P28223); experiment: Displacement of [3H]Ketanserin from 5-HT2A receptor (unknown origin) by radioligand binding assay
Chain of 5-hydroxytryptamine receptor 2A (P28223 whole entry): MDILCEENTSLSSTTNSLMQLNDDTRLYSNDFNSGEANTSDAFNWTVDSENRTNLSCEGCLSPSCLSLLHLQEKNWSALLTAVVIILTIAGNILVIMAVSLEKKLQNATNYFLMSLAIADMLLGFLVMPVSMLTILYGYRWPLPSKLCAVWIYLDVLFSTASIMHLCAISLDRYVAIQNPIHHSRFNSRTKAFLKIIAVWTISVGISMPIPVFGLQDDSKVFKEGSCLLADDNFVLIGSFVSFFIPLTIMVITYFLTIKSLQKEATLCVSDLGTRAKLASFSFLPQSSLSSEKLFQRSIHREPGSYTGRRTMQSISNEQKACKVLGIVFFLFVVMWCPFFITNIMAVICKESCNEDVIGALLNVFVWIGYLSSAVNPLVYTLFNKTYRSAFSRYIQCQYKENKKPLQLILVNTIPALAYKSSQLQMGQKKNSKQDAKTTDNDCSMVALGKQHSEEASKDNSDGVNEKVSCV

[19] = molecular target: T5, Sodium-dependent dopamine transporter; experiment: Displacement of [3H]WIN35428 from human DAT expressed in HEK cells by radioligand binding assay relative to control; format: cell-based
[20] = molecular target: 5-hydroxytryptamine receptor 5A (Homo sapiens, UniProt P47898); experiment: Displacement of [3H]LSD from human 5-HT5A receptor expressed in Flp-In CHO cells by radioligand binding assay relative to control; format: cell-based; set-up: concentration or dose not given beside the values; conditions: concentration not given here
Chain of 5-hydroxytryptamine receptor 5A (P47898 whole entry): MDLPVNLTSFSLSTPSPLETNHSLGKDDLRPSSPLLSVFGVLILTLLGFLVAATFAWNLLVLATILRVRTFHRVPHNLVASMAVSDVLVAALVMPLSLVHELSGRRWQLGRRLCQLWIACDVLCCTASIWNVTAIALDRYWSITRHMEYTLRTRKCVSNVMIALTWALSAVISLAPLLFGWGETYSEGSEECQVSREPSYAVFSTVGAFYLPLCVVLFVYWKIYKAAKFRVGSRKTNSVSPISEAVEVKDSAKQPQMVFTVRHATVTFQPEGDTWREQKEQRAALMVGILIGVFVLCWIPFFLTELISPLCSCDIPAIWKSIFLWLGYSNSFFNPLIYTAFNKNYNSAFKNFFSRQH

Row | SMILES | inhibition (D(1A) dopamine receptor) | Ki ([1]; read-out: Ki) | Ki [2] | inhibition (INH) [3] | inhibition [5] | inhibition [6] | inhibition [7] | inhibition (D(3) dopamine receptor [8]) | inhibition (D(2) dopamine receptor) | IC50 (MDA-MB-231) | Ki (Mu-type opioid receptor) | IC50 (NIH3T3 [10]) | Ki [11] | IC50 [12] | inhibition [13] | IC50 (NIH3T3 [15]) | Ki (D(3) dopamine receptor [16]) | Ki [17] | Ki [18] | inhibition [20] | other results
1 | OC1(c2ccc(Cl)c(C(F)(F)F)c2)CCN(CCCC(c2ccccc2)c2ccccc2)CC1 | 97.2% | 374 nM | 1330 nM | 83.7% | 82.9% | 82.7% | 72.8% | 97.4% | 100% | 9300 nM | 70 nM | 12200 nM | 481 nM | 9200 nM | 83.3% | 9800 nM | 62 nM | 2130 nM | 1000 nM |  | inhibition (INH) [4]: 90.6%; inhibition (Histamine H2 receptor): 89.5%; Ki [9]: 518 nM; Ki [14]: 121 nM; inhibition (D(1B) dopamine receptor): 89.4%; inhibition (INH) [19]: 87.5%
2 | OC1(c2ccc(Cl)c(C(F)(F)F)c2)CCN(CCCCCc2ccc(F)cc2)CC1 |  |  | 1700 nM |  | 57.7% |  | 24.7% | 77.8% | 81.8% | 19400 nM | 536 nM | 13200 nM | 901 nM | 8200 to 9800 nM | 50% | 9800 nM |  | 2550 nM | 889 nM | 16.4% | Ki [1]: Not Active; inhibition (Histamine H2 receptor): 69.2%
3 | COc1ccc(N(CCCCN2CCC(O)(c3ccc(Cl)c(C(F)(F)F)c3)CC2)c2ccc(OC)cc2)cc1 | 56.6% | 729 nM | 10000 nM | 94% | 72.6% | 77.6% | 50% | 65.1% | 60% | 8100 nM | 8250 nM | 8700 nM | 10000 nM | 2700 to 6100 nM | 78.8% | 11200 nM | 437 nM | 740 nM | 900 nM | 50% | inhibition (INH) [4]: 86.4%; Ki [9]: 1440 nM; Ki [14]: 622 nM; inhibition (D(1B) dopamine receptor): 83.5%; inhibition (INH) [19]: 91.3%
4 | OC1(c2ccc(Cl)c(C(F)(F)F)c2)CCN(CCCCN(c2ccc(F)cc2)c2ccc(F)cc2)CC1 | 77.9% | 509 nM | 10000 nM | 72.7% | 77.5% | 68.9% | 68% | 82.5% | 65.8% | 11300 nM | 10000 nM | 12100 nM | 1090 nM | 8200 nM | 70.6% | 6400 nM | 782 nM | 1130 nM | 6060 nM | 50% | inhibition (INH) [4]: 88.2%; Ki [9]: 458 nM; Ki [14]: 10000 nM; inhibition (D(1B) dopamine receptor): 84.6%; inhibition (INH) [19]: 86.6%
5 | OC1(c2ccc(Cl)c(C(F)(F)F)c2)CCN(CCCC(c2ccc(F)cc2)c2ccc(F)cc2)CC1 [PENFLURIDOL] | 96.5% | 184 nM |  | 92.7% | 95.3% | 89.1% | 96% | 98.2% | 71.5% | 6100 nM | 867 nM | 6030 nM | 356 nM | 4300 nM | 91.3% | 6010 nM | 136 nM | 881 nM | 361 nM | 95% | inhibition (INH) [4]: 86.2%; inhibition (Histamine H2 receptor): 98.4%; Ki [9]: 588 nM; Ki [14]: 1710 nM; inhibition (D(1B) dopamine receptor): 82.9%; inhibition (INH) [19]: 89.1%
6 | OC1(c2ccc(Cl)c(C(F)(F)F)c2)CCN(CCCC=C(c2ccc(F)cc2)c2ccc(F)cc2)CC1 |  | 2200 nM | 1020 nM |  | 77.2% | 74.1% | 54.4% | 87.1% | 87.3% | 23900 nM | 328 nM | 37200 nM | 1360 nM | 11200 nM |  | 7100 nM | 552 nM | 1600 nM | 1100 nM | 21.4% | inhibition (Histamine H2 receptor): 82.6%

Reference: ChEMBL document CHEMBL4257579, “Analogs of penfluridol as chemotherapeutic agents with reduced central nervous system activity” (Bioorg Med Chem Lett, 2018)
